Shown are actives, neighbours in structure and some others; about 3.5% of the full set was active somewhere.
MrgX1 antag – antagonists of human MrgX1 receptor, primary screen, HEK293 cells, Fluo-4 calcium flux; Mas-related G-protein coupled receptor member X1 (Homo sapiens), Q96LB2; BAM8-22 antagonism; active compounds read low; B-score at 10 µM; 310,000 tested, 1.3% active; AID 588676, 2011;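 active = calcium-response B-score plate-corrected more than 3 library SD below zero, starting fluorescence within 5 deviations, no agonist response on first addition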;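 note: peak minus trough fluorescence over baseline after final BAM8-22 challenge near maximal dose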
Target sequence (Q96LB2 whole entry, looked up): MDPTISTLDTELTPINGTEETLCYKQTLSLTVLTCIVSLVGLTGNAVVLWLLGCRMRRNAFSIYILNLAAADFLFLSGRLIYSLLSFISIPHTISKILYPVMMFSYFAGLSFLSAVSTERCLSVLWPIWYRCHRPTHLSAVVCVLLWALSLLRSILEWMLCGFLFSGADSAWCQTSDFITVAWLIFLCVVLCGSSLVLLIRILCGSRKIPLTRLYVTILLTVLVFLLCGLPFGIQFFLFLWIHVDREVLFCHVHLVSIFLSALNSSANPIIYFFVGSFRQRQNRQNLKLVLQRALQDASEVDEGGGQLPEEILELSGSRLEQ
RGS4 act – RGS4 potentiators or activators, primary screen, cell-based, HEK293 M3R inducible RGS4, calcium flux. carbachol calcium flux Fluo4; active compounds read low. B-score at 10 µM. 310,000 tested, 0.92% active. AID 463111, 2010;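 active = B-score of the integrated calcium signal more than 4 SD below the library mean, with starting fluorescence not abnormally high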;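 note: negative B-score means reduced calcium response which marks RGS4 activation or potentiation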
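Also added: carbachol at ECmax as muscarinic agonist stimulus; Assay system: HEK293 cells with stable M3R and inducible RGS4; Timing: overnight RGS4 induction, 30 min dye load 37 °C, 20 min compound RT; Measured by: Fluo4-AM (2 µM) calcium-flux fluorescence, kinetic read.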
RGS4 block – RGS4 inhibitors, primary screen, cell-based, HEK293 M3R inducible RGS4, calcium flux; AID 463165, 2010; 310,000 tested, 0.45% active; Fluo-4 calcium flux; active compounds read high; triggered by carbachol at its EC20; B-score at 10 µM; Regulator of G-protein signaling 4 (Homo sapiens), P49798;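 active = B-score, a plate-corrected calcium signal, over three deviations above library mean, with baseline fluorescence within five deviations of library mean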;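 note: RGS4 expression induced by doxycycline in cells with stable M3 receptor; B-score is computed from the integrated fluorescence ratio over baseline after carbachol; higher B-score means a larger calcium signal and so more RGS4 inhibition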
MrgX1 agonist – agonists of human MrgX1 receptor, primary screen, HEK293 cells, Fluo-4 calcium flux; Fluo-4 calcium fluorescence, agonist mode; active compounds read high; B-score at 10 µM; 310,000 tested, 0.44% active;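 active = calcium response B-score plate-corrected fluorescence ratio at least 3 library SD, with starting fluorescence B-score inside 5 SD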
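Test system: HEK293 cells stably expressing human MrgX1 receptor; amount: 15,000 cells per well; doses: compound delivered in addition one of three; times: overnight plating before 1 h dye loading; detection: Fluo-4 NW calcium-flux fluorescence, kinetic read; read-out basis: B-scored fluorescence response ratio; controls: positive and negative controls per plate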
MrgX1 PAM – positive allosteric modulators of MrgX1, primary screen, HEK293 cells, Fluo-4 calcium flux. Mas-related G-protein coupled receptor member X1 (Homo sapiens), Q96LB2. FDSS; active compounds read high. B-score at 10 µM. 310,000 tested, 0.63% active;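 active = plate-corrected calcium response at least 3 library SD above typical, normal starting fluorescence, not activating the receptor alone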;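 note: compound read alongside a low EC10 to EC30 dose of BAM8-22 agonist; peak minus trough fluorescence over baseline measured at the second addition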
* marks the source's active call; other numbers are inactive results; i = inactive; nt = not tested or not shown.

SMILES | MrgX1 antag | RGS4 act | RGS4 block | MrgX1 agonist | MrgX1 PAM
CN1CCc2c(sc(NC(=O)c3ccc(S(=O)(=O)N4CCCCCC4)cc3)c2C(N)=O)C1 | i | i | i | 32* | i
COc1cc2cc(CN(Cc3nnnn3Cc3ccco3)C3CCCCC3)c(=O)[nH]c2cc1OC | i | i | i | i | i
Cc1c(NS(=O)(=O)c2cccc(C(=O)NCc3ccc(Cl)cc3)c2)c(=O)n(-c2ccccc2)n1C | -6* | i | i | i | i
COc1ccc(C2CC2C(C)=O)cc1 (stereo unspecified) | i | i | i | 30* | i
N#Cc1c(-n2cccc2/C=N/O)sc2c1CCCC2 | i | i | i | 32* | i
O=C(O)/C=C/C(=O)N1CCN(c2cccc(Cl)c2)CC1 | i | i | i | i | i
OC(COc1cccc2ccccc12)CN1CCN(c2ccccc2Cl)CC1 (stereo unspecified) | i | i | i | i | i
COc1cc(C(=O)NCC2(N(C)C)CCCCC2)ccc1OCc1ccccc1 | i | i | i | i | i
CC1(C)CC(=O)C(/C=N/c2ncccc2C(=O)O)=C(O)C1 | i | i | i | i | i
COc1ccc(OC)c(NC(=O)C2CCN(S(=O)(=O)c3ccc4c(c3)CC(C)N4C(C)=O)CC2)c1 (stereo unspecified) | i | i | i | i | i
CC(C)c1ccc(/C=C/c2[nH]c(=O)[nH]c(=O)c2[N+](=O)[O-])cc1 | i | i | i | i | i
Cc1ccc(NS(=O)(=O)c2cccc(C(=O)NNC(=O)c3cccn3C)c2)c(C)c1 | -6.7* | i | i | i | i
C(=N\n1cnnc1)/c1ccccn1 | i | i | i | i | i
O=C1CCc2ccccc2N1 | i | i | i | i | i
CCN=C1SC(C(=O)Nc2cccc(Cl)c2)CC(=O)N1CC (stereo unspecified) | i | i | i | i | i
COc1ccc(N=C2NC(=O)CS2)c([N+](=O)[O-])c1 | i | i | i | i | i
Cc1cccc(NC2=C(NCCO)C(=O)c3ccccc3C2=O)c1 | -5.5* | i | i | i | i
CCC1=NN2C(=N)/C(=C/c3c(C)nn(-c4ccccc4)c3Cl)C(=O)N=C2S1 | i | i | i | 30* | i
CC1CCCCN1CCCNC(=O)CN1C(=O)c2cccnc2Oc2ccc(Cl)cc21 (stereo unspecified) | i | i | i | i | i
Cn1c2ccccc2c2cnn(CC(=O)N3CCCCC3)c(=O)c21 | i | i | i | i | i
CC(=O)Nc1ccccc1OCC(=O)NCC(F)(F)F | i | i | i | i | i
Cc1ccc(C(=O)NC(=S)Nc2ccc(S(=O)(=O)N3CCN(C)CC3)cc2)cc1 | i | i | i | i | i
CCCCC[C@H](O)/C=C/[C@H]1[C@H](O)CC(=O)[C@@H]1CCCCCCC(=O)O | i | i | 6.4* | 30* | i
CCOC(=O)C1=C(C)N=c2s/c(=C\c3ccc(O)c([N+](=O)[O-])c3)c(=O)n2C1c1ccccc1OC (stereo unspecified) | -4.6* | i | i | i | i
C#CCOCCOCCOCCNc1nc(N2CCN(C(=O)CCCCCCCCCCNC(=O)[C@H](CCCCN)n3cc(C)nn3)CC2)nc(N2CCN(C(=O)CCCCCCCCCCNC(=O)[C@H](CCCN=C(N)N)n3cc(C[C@@H](C)CC)nn3)CC2)n1 | i | nt | nt | 104* | i
CCN(CC)CCCN1C(=O)c2oc3ccccc3c(=O)c2C1c1cccs1 (stereo unspecified) | i | i | i | i | 11*
CN(C)C(/C=C/Nc1ccc(C#N)cc1)=C(C#N)C#N | -5.2* | i | i | i | i
O=S(=O)(NCc1csc(-c2cccs2)n1)c1ccc(Cl)cc1 | i | i | i | i | i
